Source: ChEMBL document CHEMBL1124668, “Solid-phase synthesis of 16 potent (selective and nonselective) in vivo antagonists of oxytocin” (J Med Chem, 1989)
Starred links: 1 amine or outer side, 2 acyl side, 3 side chain; linkers in the order of their positions; H or OH if unused. Positions of bridges follow the written chain, without caps; N, C: chain ends. Non-standard residues stand in square brackets, D forms with d. Residues, ends and D or L forms follow the SMILES beside them. X1 = O=C(CC1(S[*:2])CCCCC1)[*:1]; Orn = NCCC[C@H](N)C(=O)O

Assays:
[1] = species: Rattus norvegicus; experiment: Antidiuretic activity in rats; assay type: functional, Urine
[2] = system: Rattus norvegicus; experiment: Antivasopressor activity in vivo in phenoxybenzamine pre-treated rats.; assay type: functional
Outline: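 Rats pretreated with phenoxybenzamine, under urethane anesthesia; antagonist given iv; agonist USP Posterior Pituitary Reference Standard; read-out is pressor response. Effective dose (nmol/kg) is the dose that cuts the response to 2X units of agonist to that of 1X unit, interpolated semilogarithmically from bracketing doses. pA2 assumes a 67 mL/kg distribution volume. SEM is given where there are ≥4 independent estimates.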

[3] = system: Rattus norvegicus; experiment: In vivo inhibition of estrogen induced changes in interuterine pressure in rats.; assay type: functional
Outline: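 Rats pretreated with estrogen, under urethane anesthesia; antagonist given iv; read-out is change in integrated intrauterine pressure; agonist synthetic oxytocin. Effective dose (nmol/kg) is the dose that cuts the response to 2X units of agonist to the response to 1X unit, interpolated on a semilog scale from doses above and below it. pA2 is derived assuming a 67 mL/kg distribution volume.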

[4] = species: Rattus norvegicus; experiment: Antidiuretic activity in rat; assay type: functional, Urine
[5] = system: Rattus norvegicus; experiment: Antidiuretic activity in rats as intravenous dose required for reduction of 2x agonist response to equal 1x effect in estrogen pretreated rats; weak partial agonist/antagonist; assay type: functional, Urine
[6] = system: Rattus norvegicus; experiment: (§1) In vivo antidiuretic activity as intravenous antagonist dose in estrogen pretreated rats; Weak partial agonist/antagonist; assay type: functional, organism-based; details: Urine
[7] = system: Rattus norvegicus; experiment: as §1; assay type: functional, Urine
[8] = system: Rattus norvegicus; experiment: Antidiuretic activity in rats as intravenous dose required for reduction of 2x agonist response to equal 1x effect in hydrated rats under ethanol anesthesia; Weak partial agonist/antagonist
[9] = system: Rattus norvegicus; experiment: Antidiuretic activity in rats as intravenous dose required for reduction of 2x agonist response to equal 1x effect in estrogen pretreated rats; Weak partial agonist/antagonist; assay type: functional; details: Urine
[10] = system: Rattus norvegicus; experiment: In vivo antidiuretic activity as intravenous antagonist dose in estrogen pretreated rats; assay type: functional, Urine

Structure (SMILES) | ED [2] [nM/kg] | ED [3] [nM/kg] | Activity [4] [mg] | further results
CC[C@H](C)[C@@H]1NC(=O)C(Cc2ccc(OC)cc2)NC(=O)CC2(CCCCC2)SSC[C@@H](C(=O)N2CCC[C@H]2C(=O)N[C@@H](CCCN=C(N)N)C(=O)NCC(N)=O)NC(=O)[C@H](CC(N)=O)NC(=O)[C@H](CCC(N)=O)NC1=O (stereo in doubt) | 0.64 | 1.1 | – | Activity [1]: ~0.03 mg
CC[C@H](C)[C@@H]1NC(=O)[C@H](Cc2ccc(OC)cc2)NC(=O)CC2(CCCCC2)SSC[C@@H](C(=O)N2CCC[C@H]2C(=O)N[C@@H](CCCN)C(=O)NCC(N)=O)NC(=O)[C@H](CC(N)=O)NC(=O)[C@H]([C@@H](C)O)NC1=O (Y(Me)ITNCP[Orn]G-NH2; linker N-5 via X1) | 9.9 | 2 | 0.01 | ED [5]: ~330 nM/kg
CC[C@H](C)[C@H]1NC(=O)[C@@H](Cc2ccc(OC)cc2)NC(=O)CC2(CCCCC2)SSC[C@H](C(=O)N2CCC[C@H]2C(=O)N[C@@H](CCCN)C(=O)N[C@H](CCCN=C(N)N)C(N)=O)NC(=O)[C@@H](CC(N)=O)NC(=O)[C@H]([C@H](C)O)NC1=O | – | – | – | Activity [6]: Partial agonist
CC[C@H](C)[C@@H]1NC(=O)[C@H](Cc2ccc(OC)cc2)NC(=O)CC2(CCCCC2)SSC[C@@H](C(=O)N2CCC[C@H]2C(=O)N[C@@H](CCCN)C(=O)N[C@@H](CC(C)C)C(N)=O)NC(=O)[C@H](CC(N)=O)NC(=O)[C@H]([C@@H](C)O)NC1=O (Y(Me)ITNCP[Orn]L-NH2; linker N-5 via X1) | 27 | 1.8 | – | Activity [7]: 0.029 mg
CC[C@H](C)[C@@H]1NC(=O)[C@H](Cc2ccc(OC)cc2)NC(=O)CC2(CCCCC2)SSC[C@@H](C(=O)N2CCC[C@H]2C(=O)N[C@@H](CCCN)C(=O)O)NC(=O)[C@H](CC(N)=O)NC(=O)[C@H]([C@@H](C)O)NC1=O (Y(Me)ITNCP[Orn]-OH; linker N-5 via X1) | 23 | 1.3 | – | ED [8]: ~300 nM/kg
CC[C@H](C)[C@@H]1NC(=O)C(Cc2ccc(OC)cc2)NC(=O)CC(C)(C)SSC[C@@H](C(=O)N2CCC[C@H]2C(=O)N[C@@H](CCCN=C(N)N)C(=O)NCC(N)=O)NC(=O)[C@H](CC(N)=O)NC(=O)[C@H](CCC(N)=O)NC1=O (stereo in doubt) | 0.25 | 2.2 | ~1.6 | –
CC[C@H](C)[C@@H]1NC(=O)C(Cc2ccc(OC)cc2)NC(=O)CC2(CCCCC2)SSC[C@@H](C(=O)N2CCC[C@H]2C(=O)N[C@@H](CCCCN)C(=O)NCC(N)=O)NC(=O)[C@H](CC(N)=O)NC(=O)[C@H](CCC(N)=O)NC1=O (stereo in doubt) | 1.5 | 4.6 | ~0.003 | –
CC[C@H](C)[C@@H]1NC(=O)[C@H](Cc2ccc(OC)cc2)NC(=O)CC2(CCCCC2)SSC[C@@H](C(=O)N2CCC[C@H]2C(=O)N[C@@H](CCCN)C(N)=O)NC(=O)[C@H](CC(N)=O)NC(=O)[C@H]([C@@H](C)O)NC1=O (Y(Me)ITNCP[Orn]-NH2; linker N-5 via X1) | 7.3 | 1.7 | – | ED [8]: ~100 nM/kg
CC[C@H](C)[C@@H]1NC(=O)C(Cc2ccc(OC)cc2)NC(=O)CC(C)(C)SSC[C@@H](C(=O)N2CCC[C@H]2C(=O)N[C@@H](CCCN=C(N)N)C(=O)NCC(N)=O)NC(=O)[C@H](CC(N)=O)NC(=O)[C@H](C(C)C)NC1=O (stereo in doubt) | 0.23 | 1.9 | 1.6 | –
CC[C@H](C)[C@H]1NC(=O)[C@@H](Cc2ccc(OC)cc2)NC(=O)CC2(CCCCC2)SSC[C@H](C(=O)N2CCC[C@H]2C(=O)N[C@@H](CCCN)C(=O)N[C@H](C)C(N)=O)NC(=O)[C@@H](CC(N)=O)NC(=O)[C@H]([C@H](C)O)NC1=O | – | – | – | ED [9]: Partial agonist
CC[C@H](C)[C@@H]1NC(=O)[C@H](Cc2ccc(OC)cc2)NC(=O)CC2(CCCCC2)SSC[C@@H](C(=O)N2CCC[C@H]2C(=O)N[C@@H](CCCN)C(=O)N[C@@H](Cc2ccc(O)cc2)C(N)=O)NC(=O)[C@H](CC(N)=O)NC(=O)[C@H]([C@@H](C)O)NC1=O (Y(Me)ITNCP[Orn]Y-NH2; linker N-5 via X1) | 6.6 | 1 | – | Activity [10]: 0.015 mg
